Laboratory results reported in ChEMBL document CHEMBL1123808, “Synthesis of two glucagon antagonists: receptor binding, adenylate cyclase, and effects on blood plasma glucose levels” (J Med Chem, 1987).

Legend:
Rattus norvegicus [1] = species on record: Rattus norvegicus; assay: Ability to displace [125I]glucagon was determined; type: functional
Procedure, shortened: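 Rat liver plasma membranes (male Sprague-Dawley; 50 μg protein/0.5 mL) in Tris-HCl 25 mM pH 7.5 with 1% BSA, incubated with [125I]glucagon (100 000 cpm, 25 fmol) and unlabelled peptide at various concentrations for 10 min at 30 °C. Then iced, filtered and washed, and filter radioactivity counted. Nonspecific binding taken with 1 μM unlabelled glucagon. Triplicates, repeated two or three times. IC50 from displacement curves.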

Rattus norvegicus [2] = species on record: Rattus norvegicus; assay: Compound tested for the inhibition of glucagon-mediated hyperglycemia in rats; type: functional; design: scale not given: the % may be the effect or the level left
Procedure, shortened: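 Normal male Wistar rats under pentobarbital, femoral vein and artery catheterised. At time 0, glucagon 1 μg/kg and an excess of analogue were given together in the same 0.5 mL buffer bolus. Plasma glucose followed over 50 min as change from basal. Mean of 4-6 animals.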

Rattus norvegicus [3] = assay: Compound tested for the increase in blood glucose level in rats at a dose of 1 ug/kg in 10 min; type: functional, organism-based
Procedure, shortened: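 Male Wistar rats (250-400 g), fed ad libitum, under pentobarbital (70 mg/kg) at 36-37 °C. Peptide given as a femoral-vein bolus in 0.5 mL NaCl 145 mM/Na2CO3 2 mM/0.25% BSA. Plasma glucose from femoral-artery samples at 0, 2, 5, 10, 20, 30, 40, 50 min, expressed as change from each rat's basal level. Buffer-only controls run. n = 4-6.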

Rattus norvegicus [4] = species on record: Rattus norvegicus; assay: Binding affinity against glucagon receptor was determined in rat by using adenylate cyclase assay; type: functional

CSCC[C@H](NC(=O)[C@H](CC(C)C)NC(=O)[C@H](Cc1c[nH]c2ccccc12)NC(=O)[C@H](CCC(N)=O)NC(=O)[C@@H](NC(=O)[C@H](Cc1ccccc1)NC(=O)[C@H](CCC(=O)O)NC(=O)[C@H](CCC(N)=O)NC(=O)[C@H](C)NC(=O)[C@H](CCCCN)NC(=O)[C@H](CCCCN)NC(=O)[C@H](CO)NC(=O)[C@H](CC(=O)O)NC(=O)[C@H](CC(C)C)NC(=O)[C@H](Cc1ccc(O)cc1)NC(=O)[C@H](CCCNC(=N)N)NC(=O)[C@H](CO)NC(=O)[C@H](Cc1cc(I)c(O)c(I)c1)NC(=O)[C@H](CC(=O)O)NC(=O)[C@H](CO)NC(=O)[C@@H](NC(=O)[C@H](Cc1ccccc1)NC(=O)[C@H](Cc1ccc(O)cc1)NC(=O)[C@@H](Cc1ccccc1)NC(=O)[C@H](CCC(N)=O)NC(=O)[C@H](CO)NC(=O)[C@@H](N)Cc1c[nH]cn1)[C@@H](C)O)C(C)C)C(=O)N[C@@H](CC(N)=O)C(=O)N[C@H](C(=O)O)[C@@H](C)O [listing 1 of 2 here] showed an IC50 (Rattus norvegicus [1]) of 13 nM.

CSCC[C@H](NC(=O)[C@H](CC(C)C)NC(=O)[C@H](Cc1c[nH]c2ccccc12)NC(=O)[C@H](CCC(N)=O)NC(=O)[C@@H](NC(=O)[C@H](Cc1ccccc1)NC(=O)[C@H](CCC(=O)O)NC(=O)[C@H](CCC(N)=O)NC(=O)[C@H](C)NC(=O)[C@H](CCCCN)NC(=O)[C@H](CCCCN)NC(=O)[C@H](CO)NC(=O)[C@H](CC(=O)O)NC(=O)[C@H](CC(C)C)NC(=O)[C@H](Cc1ccc(O)cc1)NC(=O)[C@H](CCCNC(=N)N)NC(=O)[C@H](CO)NC(=O)[C@H](Cc1cc(I)c(O)c(I)c1)NC(=O)[C@H](CC(=O)O)NC(=O)[C@H](CO)NC(=O)[C@@H](NC(=O)[C@H](Cc1ccccc1)NC(=O)[C@H](Cc1ccc(O)cc1)NC(=O)[C@@H](Cc1ccccc1)NC(=O)[C@H](CCC(N)=O)NC(=O)[C@H](CO)NC(=O)[C@@H](N)Cc1c[nH]cn1)[C@@H](C)O)C(C)C)C(=O)N[C@@H](CC(N)=O)C(=O)N[C@H](C(=O)O)[C@@H](C)O [listing 2 of 2 here] was tested, and the Activity (Rattus norvegicus [2]) was 50%.

Compound GLUCAGON [listing 1 of 2 here] has an IC50 (Rattus norvegicus [1]) of 6.7 nM.

GLUCAGON [listing 2 of 2 here] showed an Activity (Rattus norvegicus [3]) of 95.1 mg/dL and an ED50 (Rattus norvegicus [4]) of 9.6 nM.
